Experimental data pooled from the literature.
Compare with care: the assays were run in different laboratories.
Effect on: cell growth or viability

Cn1cc2cc(C(F)(F)c3nnc4ccc(-c5cnn(C6CC6)c5)nn34)c(F)cc2n1  IC50 (KATO III; CCK-8; 72 h): > 1 µM
O=C(CCCCCCNC(=O)c1cnc(N(c2ccccc2)c2ccccc2)nc1)NO  EC50 (MV4-11; ATP luminescence; 72 h): 0.713 µM
N.N.[Cl][Pt][Cl]  IC50 (MDA-MB-468; MTT; 48 h, dark): 6.97 µM
COc1c(C)c2c(c(O)c1C/C=C(\C)CCC(=O)O)C(=O)OC2  IC50 (MDA-MB-468): 0.417 µM
N.N.[Cl][Pt][Cl]  IC50 (HBL1; ATP luminescence; 72 h): 1.31 µM
N.N.[Cl][Pt][Cl]  IC50 (BEAS-2B; MTT; 24 h): > 100 µM
N.N.[Cl][Pt][Cl]  IC50 (MDA-MB-468; MTT; 48 h): 5 µM
CN(C)c1ccc(C(=O)NCCCCCCC(=O)NO)cc1  viability (HBL1; ATP luminescence; 0.1 µM, 5 days): 125%
